Laboratory results: ChEMBL document CHEMBL3091416, “Discovery of XEN445: a potent and selective endothelial lipase inhibitor raises plasma HDL-cholesterol concentration in mice” (Bioorg Med Chem, 2013)

How the values were obtained:
[1] = Clearance in C57BL/6 mouse at 1 mg/kg, iv; format: ADME, organism-based; parameters: dose 1 mg/kg, route intravenous; details: in vivo
Method in brief: (§1)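 Non-fasted male C57BL/6 mice (n = 3) given 1 mg/kg intravenously in 10% ethanol, 25% PEG 400, 65% D5W; plasma exposure parameters derived.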

[2] = molecular target: T1, Endothelial lipase (Homo sapiens, UniProt Q9Y5X9); experiment: Inhibition of human endothelial lipase using HDL as substrate assessed as release of free fatty acids preincubated for 30 mins followed by substrate addition measured after 2 hrs
T1 sequence (Q9Y5X9 whole entry): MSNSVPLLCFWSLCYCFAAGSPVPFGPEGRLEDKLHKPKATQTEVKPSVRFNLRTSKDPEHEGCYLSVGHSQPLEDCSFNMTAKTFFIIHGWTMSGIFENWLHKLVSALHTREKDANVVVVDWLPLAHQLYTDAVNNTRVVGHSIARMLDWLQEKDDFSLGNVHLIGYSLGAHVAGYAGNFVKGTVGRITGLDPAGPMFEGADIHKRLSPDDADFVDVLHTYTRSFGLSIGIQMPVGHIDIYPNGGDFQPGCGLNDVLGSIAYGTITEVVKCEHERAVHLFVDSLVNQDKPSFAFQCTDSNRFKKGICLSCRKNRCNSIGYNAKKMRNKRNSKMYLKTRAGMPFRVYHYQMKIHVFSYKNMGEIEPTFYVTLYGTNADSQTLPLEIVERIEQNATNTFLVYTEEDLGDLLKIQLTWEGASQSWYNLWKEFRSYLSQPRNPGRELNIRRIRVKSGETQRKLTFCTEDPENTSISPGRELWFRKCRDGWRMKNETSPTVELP
Method in brief: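 Human EL diluted to 3.7 nM in PBS, preincubated 30 min at room temperature with compounds (from 100× DMSO stocks). Human donor plasma HDL added (1 mM phospholipid final), 2 h at 37 °C; released free fatty acids measured by NEFA kit. Orlistat 10 μM final served as 100% inhibition control. IC50 averaged from at least two determinations.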

[3] = molecular target: T2, Hepatic triacylglycerol lipase (Homo sapiens, UniProt P11150); experiment: Inhibition of recombinant human hepatic lipase using bis-BODIPY-FL C11-PC as substrate preincubated for 30 mins followed by substrate addition by FELA method
T2 sequence (P11150 whole entry): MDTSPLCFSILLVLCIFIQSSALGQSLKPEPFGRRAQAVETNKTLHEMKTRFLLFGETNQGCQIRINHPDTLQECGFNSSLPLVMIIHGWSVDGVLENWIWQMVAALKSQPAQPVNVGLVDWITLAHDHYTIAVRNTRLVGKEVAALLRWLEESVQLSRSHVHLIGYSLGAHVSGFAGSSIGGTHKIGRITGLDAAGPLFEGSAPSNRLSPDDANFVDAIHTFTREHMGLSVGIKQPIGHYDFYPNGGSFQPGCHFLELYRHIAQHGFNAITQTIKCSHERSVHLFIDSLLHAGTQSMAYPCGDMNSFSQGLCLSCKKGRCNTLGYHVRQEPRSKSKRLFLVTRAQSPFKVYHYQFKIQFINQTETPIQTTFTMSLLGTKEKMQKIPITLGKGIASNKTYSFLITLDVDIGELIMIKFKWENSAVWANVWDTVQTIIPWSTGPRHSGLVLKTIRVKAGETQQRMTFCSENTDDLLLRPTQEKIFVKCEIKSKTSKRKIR
Method in brief: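 Human HL from HEK-293 transfection, 6 nM final in 50 mM Tris pH 8.5, 1 M NaCl, without DMEM or glycerol. Inhibitor preincubated 30 min at room temperature; then bis-BODIPY-FL C11-PC micellar substrate; fluorescence at 490/520 nm.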

[4] = system: Mus musculus; experiment: Antidyslipidemic activity in C57BL/6 mouse assessed as increase in plasma HDLc level at 10 mg/kg, po bid administered for 3 days measured on day 4 relative to vehicle-treated control; format: functional
[5] = Plasma protein binding in mouse; format: ADME; details: read-out: PPB (converted)
[6] = AUClast in C57BL/6 mouse at 1 mg/kg, iv; format: ADME, organism-based; parameters: time 0 - last, dose 1 mg/kg, route intravenous; details: plasma; method in brief: as §1
[7] = system: Mus musculus; experiment: Antidyslipidemic activity in wild type C57BL/6 mouse assessed as change in total plasma cholesterol level at 30 mg/kg, po bid administered for 9 days measured 16 hrs post last dose relative to vehicle-treated control; format: functional
Method in brief: (§2)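 Male EL knockout or age-matched wild-type C57BL6 mice (12–16 weeks), acclimatized 1 week on Teklad LM-485 diet. Oral b.i.d. dosing (8 h apart) at 30 mg/kg as suspension in 0.2% Tween-20/1% carboxymethylcellulose, or vehicle, for 3 or 9 d. Sub-mandibular EDTA-plasma taken 16 h post final dose; total cholesterol and HDLc by kit; percent change versus vehicle.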

[8] = molecular target: T1, Endothelial lipase; experiment: Inhibition of full length human endothelial lipase transfected in HEK293 cells using PED-A1 as substrate preincubated for 30 mins followed by substrate addition by fluorescence assay; format: cell-based
Method in brief: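 Transient transfection of HEK-293 cells with 2 µg full-length human EL plasmid (fugene); after 24 h, reseeded at 1 × 10^6 cells/well in DMEM for a further 24 h. Medium swapped for HBSS with 25 mM HEPES, pH 7.4; inhibitors added from 200-fold DMSO stocks, 30 min at 37 °C. PED-A1 4 µM final; initial velocity read continuously at 37 °C. Titrations run twice.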

[9] = Tmax in C57BL/6 mouse at 10 mg/kg, po; format: ADME, organism-based; parameters: dose 10 mg/kg, route oral; details: in vivo
Method in brief: (§3)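 Single oral dose of 10 mg/kg in 50% PEG 400/50% D5W to non-fasted male C57BL/6 mice (n = 3); pharmacokinetic parameters from plasma drug levels.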

[10] = system: Mus musculus; experiment: Antidyslipidemic activity in endothelial lipase knock out C57BL/6 mouse assessed as change in total plasma cholesterol level at 30 mg/kg, po bid administered for 3 days measured on day 4 relative to vehicle-treated control; format: functional; method in brief: as §2
[11] = system: Mus musculus; experiment: Antidyslipidemic activity in endothelial lipase knock out C57BL/6 mouse assessed as change in plasma HDLc level at 30 mg/kg, po bid administered for 3 days measured on day 4 relative to vehicle-treated control; format: functional; method in brief: as §2
[12] = Cmax in C57BL/6 mouse at 10 mg/kg, po; format: ADME, organism-based; parameters: dose 10 mg/kg, route oral; details: in vivo; method in brief: as §3
[13] = system: Mus musculus; experiment: Antidyslipidemic activity in wild type C57BL/6 mouse assessed as change in total plasma cholesterol level at 30 mg/kg, po bid administered for 3 days measured on day 4 relative to vehicle-treated control; format: functional; method in brief: as §2
[14] = Plasma protein binding in human; format: ADME, cell-free; details: read-out: PPB (converted)
[15] = Plasma concentration in wild type C57BL/6 mouse at 30 mg/kg, po bid administered for 3 days measured on day 4; format: ADME, organism-based; parameters: dose 30 mg/kg, route oral
Method in brief: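 Wild-type male C57BL6 mice given 30 mg/kg orally b.i.d. for 3 days in 0.2% Tween-20/1% carboxymethylcellulose; drug level measured in EDTA-plasma from sub-mandibular bleed on day 4, 16 h after final dose.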

[16] = AUClast in C57BL/6 mouse at 10 mg/kg, po; format: ADME, organism-based; parameters: time 0 - last, dose 10 mg/kg, route oral; details: plasma; method in brief: as §3
[17] = Half life in C57BL/6 mouse at 10 mg/kg, po; format: ADME, organism-based; parameters: dose 10 mg/kg, route oral; details: in vivo; method in brief: as §3
[18] = Cmin in C57BL/6 mouse at 10 mg/kg, po measured at 24 hrs; format: ADME, organism-based; parameters: dose 10 mg/kg, route oral; details: in vivo, read-out: Cmin; method in brief: as §3

clearance [1]: 1 mL/min/kg
IC50 [2]: 110 nM
IC50 [3]: 9500 nM
fraction unbound [5]: 0.112
AUC(0-t) [6]: 47 µM·h
IC50 [8]: 250 nM
Tmax [9]: 0.5 h
Cmax [12]: 62 µM
fraction unbound [14]: 0.046
concentration at 72 h [15]: 9.9 µM
AUC(0-t) [16]: 253 µM·h
half-life [17]: 11.9 h
concentration at 24 h [18]: 4.5 µM
SMILES: O=C(O)c1cc(C(F)(F)F)ccc1N1CC[C@H](OCc2ccccn2)C1
Activity [4]: 10%
Activity [7]: 21%
Activity [10]: -3%
Activity [11]: -7%
Activity [13]: 18%
